Published values of several laboratories.
Lines come from different studies, so protocols differ. pIC50: −log10 of the molar value.

SMILES	cell line	effect on	mode	technique	time	notes	pIC50
COc1cccc2c1C(=O)c1c(O)c3c(c(O)c1C2=O)C[C@@](O)(C(=O)CO)C[C@@H]3O[C@H]1C[C@H](N)[C@H](O)[C@H](C)O1	SUM159	cell growth or viability	–	MTT	48 h	–	5.40
CC(C)/N=C1\c2cc(C(N)=O)nc3c(N)c(Cl)c(N)c(c23)N1C	Calu-3	cell growth or viability	–	–	–	–	6.11
Nc1ccn([C@@H]2O[C@H](CO)[C@@H](O)C2(F)F)c(=O)n1	Panc02	cell growth or viability	–	CCK-8	72 h	–	7.47
Clc1ccc(Cn2c(-c3ccc(Cl)cc3)nc3ccccc32)cc1	MCF7	cell growth or viability	–	MTT	–	–	5.07
N[C@@H](CC(=O)N1CCN(C(c2ccc(F)cc2)c2ccc(F)cc2)CC1)C(=O)N1Cc2ccccc2C1	NOMO-1	cell growth or viability	–	ATP luminescence	48 h	–	5.33
CCCn1cnc2cc(/C=C/C(=O)NO)ccc2c1=O	SW-620	cell growth or viability	–	SRB	48 h	–	5.87
c1ccc2c(-c3nc4ccccc4[nH]3)c3ccccc3cc2c1	MCF7	cell growth or viability	–	MTT	48 h	–	4.88
O=c1[nH]cc(S(=O)(=O)Nc2cccc(-c3nnc(-c4cccc(Cl)c4)o3)c2)c(=O)[nH]1	NCI-H441	cell growth or viability	–	MTT	24 h	–	5.37
Cc1ccc(S(=O)(=O)N[C@@H](Cc2ccccc2)C(=O)CCl)cc1	THP-1	TNF-α release	inhibitor	–	17 h	LPS-stimulated	5.97
O=C(/C=C/c1ccc2c(=O)n(Cc3cccc(F)c3)cnc2c1)NO	SW-620	cell growth or viability	–	SRB	48 h	–	5.78
COc1cc2nc(N3CCN(C(=O)c4ccco4)[C@H]4CCCC[C@H]43)nc(N)c2cc1OC (racemic)	FaDu	cell growth or viability	–	–	72 h	–	4.85
COc1cc(Nc2nccc(-c3cnn4nc(OC)ccc34)n2)cc(C(F)(F)F)c1	NCI-H441	cell growth or viability	–	ATP luminescence	–	–	6.24
COc1cccc(C(=O)O[C@@H]2CN3Cc4c(cc5c(c4OC)OCO5)[C@@]24C=C[C@H](OC)C[C@@H]34)c1	SAOS-2	cell growth or viability	–	WST-1	–	–	5.16
Clc1ccc(-c2nc3ccccc3[nH]2)cc1Cl	MCF7	cell growth or viability	–	MTT	48 h	–	4.96
O=c1cc(-c2ccc(O)c(O)c2)oc2cc(O)cc(O)c12	HEp-2	cell growth or viability	–	WST-1	48 h	–	4.97
CC(C)NCC(O)c1ccc(O)c(O)c1 (racemic)	THP-1	TNF-α release	inhibitor	–	17 h	LPS-stimulated	7.80
COc1cc(C2Oc3cc([C@H]4Oc5cc(O)cc(O)c5C(=O)[C@@H]4O)ccc3OC2CO)ccc1O (some centres unmarked)	HepaRG	cell growth or viability	–	MTT	24 h	–	3.85
Cc1cc(-c2nc(C(=O)Nc3cc4oc(N5CCOCC5)nc4nc3N3CC[C@@H](O)C3)co2)ccn1	A20	cell growth or viability	–	–	5 days	–	5.61
CC(C)[C@H](N)C(=O)N1CCC[C@H]1B(O)O	NOMO-1	cell growth or viability	–	ATP luminescence	48 h	–	6.78
O=Cc1ccc(CO)o1	HEp-2	cell growth or viability	–	WST-1	48 h	–	4.10
O=C(/C=C/c1ccc2c(=O)n(CC3CCCCC3)cnc2c1)NO	SW-620	cell growth or viability	–	SRB	48 h	–	5.84
Nc1ncnc2c1ncn2[C@@H]1O[C@H](CO)[C@@H](O)[C@H]1O	HEp-2	cell growth or viability	–	WST-1	48 h	–	4.31

SMILES	cell line	effect on	mode	technique	time	notes	pIC50
N#Cc1ccc(COC[C@H]2O[C@@H](n3c(NCc4ccc(Cl)c(Cl)c4)nc4c(N)ncnc43)[C@H](O)[C@@H]2O)cc1	FaDu	cell growth or viability	–	–	72 h	–	< 4.70
O=[N+]([O-])c1cccc(-c2nc3ccccc3[nH]2)c1	MCF7	cell growth or viability	–	MTT	48 h	–	4.61
N#Cc1cc([N+](=O)[O-])c2sc(C(N)=O)[n+]([O-])c2c1	THP-1	TNF-α release	inhibitor	–	17 h	LPS-stimulated	5.53
O=C1Nc2ccc(Cl)cc2[C@@](C#CC2CC2)(C(F)(F)F)O1	FaDu	cell growth or viability	–	–	72 h	–	< 4.70
CC(C)NCC(O)c1cc(O)cc(O)c1 (centres unmarked)	THP-1	TNF-α release	inhibitor	–	17 h	LPS-stimulated	6.22
O=C(/C=C/c1cccc(S(=O)(=O)Nc2ccccc2)c1)NO	SW-620	cell growth or viability	–	SRB	48 h	–	5.49
CC[C@@]1(O)C(=O)OCc2c1cc1n(c2=O)Cc2cc3ccccc3nc2-1	P388	cell growth or viability	–	MTT	96 h	–	7.85
CCCC1(C)C(C#N)(C#N)C1(C#N)C#N	THP-1	TNF-α release	inhibitor	–	17 h	LPS-stimulated	5.94
NCCc1ccc(O)c(O)c1	FaDu	cell growth or viability	–	–	72 h	–	< 4.70
COc1ccc(C(=O)O[C@@H]2CN3Cc4c(cc5c(c4OC)OCO5)[C@@]24C=C[C@H](OC)C[C@@H]34)cc1OC	SAOS-2	cell growth or viability	–	WST-1	–	–	5.68
COc1ccc(-c2nc3ccccc3[nH]2)cc1O	MCF7	cell growth or viability	–	MTT	48 h	–	4.53
O=C(/C=C/c1ccc2ncn(Cc3ccccc3F)c(=O)c2c1)NO	SW-620	cell growth or viability	–	SRB	48 h	–	5.95
CC(=O)O[C@H]1C(=O)[C@@]2(C)[C@H]([C@H](OC(=O)c3ccccc3)[C@]3(O)C[C@H](OC(=O)[C@H](O)[C@@H](NC(=O)c4ccccc4)c4ccccc4)C(C)=C1C3(C)C)[C@]1(OC(C)=O)CO[C@@H]1C[C@@H]2O	MCF7	cell growth or viability	–	MTT	–	–	5.63
CCCCc1ccc2[nH]c(NC(=O)OC)nc2c1	FaDu	cell growth or viability	–	–	72 h	–	6.82
CCCCCC/N=C1\c2cc(C(N)=O)nc3c(N)c(Cl)c(N)c(c23)N1C	Calu-3	cell growth or viability	–	–	–	–	6.07
Nc1nc(Nc2ccccc2)nc2c1ncn2[C@@H]1O[C@H](CO)[C@@H](O)[C@H]1O	FaDu	cell growth or viability	–	–	72 h	–	< 4.70
O=c1c(O)c(-c2ccc(O)c(O)c2)oc2cc(O)cc(O)c12	HEp-2	cell growth or viability	–	WST-1	48 h	–	4.96
COc1c(C)c(OS(=O)(=O)c2ccc3ccccc3c2)c(C)c(OS(=O)(=O)c2ccc3ccccc3c2)c1C(=O)/C=C/c1ccccc1	FaDu	cell growth or viability	–	SRB	72 h	–	< 4.30
CC(C)C(=O)SCCCCCCC(=O)Nc1nc(-c2ccccc2)cs1	FaDu	cell growth or viability	–	–	72 h	–	5.37
CC(C)C[C@H](NC(=O)[C@H](Cc1ccccc1)NC(=O)c1cnccn1)B(O)O	SJSA-1	cell growth or viability	–	ATP luminescence	–	–	7.96
CC(C)(C=O)Cc1cc(C(C)(C)C)c(O)c(C(C)(C)C)c1	FaDu	cell growth or viability	–	–	72 h	–	< 4.70
C=CCn1c(-c2ccc(Cl)cc2)nc2ccccc21	MCF7	cell growth or viability	–	MTT	–	–	4.10
